Data on twelve compounds can be found in ChEMBL document CHEMBL1139629 (Bioorg Med Chem Lett, 2005).

Molecules are shown by their SMILES.

For data set [1], the target named is T1, Prostaglandin E2 receptor EP3 subtype (Homo sapiens, UniProt P43115).
T1 sequence (P43115 whole entry): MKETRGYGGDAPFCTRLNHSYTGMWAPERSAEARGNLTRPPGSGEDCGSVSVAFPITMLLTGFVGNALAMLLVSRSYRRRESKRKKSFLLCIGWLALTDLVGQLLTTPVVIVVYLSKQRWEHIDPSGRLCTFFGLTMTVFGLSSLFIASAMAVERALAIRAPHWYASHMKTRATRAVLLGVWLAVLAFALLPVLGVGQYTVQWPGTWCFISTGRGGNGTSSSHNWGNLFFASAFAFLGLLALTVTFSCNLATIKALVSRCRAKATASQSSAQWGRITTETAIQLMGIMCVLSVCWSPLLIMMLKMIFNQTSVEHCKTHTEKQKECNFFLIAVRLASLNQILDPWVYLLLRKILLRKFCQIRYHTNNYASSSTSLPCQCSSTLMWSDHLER
Kind of data set: Displacement of [3H]PGE-2 from human Prostanoid EP3 receptor.

For data set [2], the target named is Prostaglandin F2-alpha receptor (Homo sapiens, UniProt P43088). Kind of data set: Displacement of [3H]PGF-2 from human Prostanoid FP receptor.
Chain of Prostaglandin F2-alpha receptor (P43088 whole entry): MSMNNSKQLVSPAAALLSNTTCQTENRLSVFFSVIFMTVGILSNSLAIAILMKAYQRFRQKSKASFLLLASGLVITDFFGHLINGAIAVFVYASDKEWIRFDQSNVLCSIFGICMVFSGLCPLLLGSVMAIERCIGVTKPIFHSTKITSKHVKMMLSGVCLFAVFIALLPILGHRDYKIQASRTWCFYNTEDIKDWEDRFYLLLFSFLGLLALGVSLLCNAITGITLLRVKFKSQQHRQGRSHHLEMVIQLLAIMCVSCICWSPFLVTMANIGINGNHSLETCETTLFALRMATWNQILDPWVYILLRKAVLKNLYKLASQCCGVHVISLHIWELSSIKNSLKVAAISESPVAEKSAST
Data set [3] deals with T2, Prostaglandin D2 receptor (Homo sapiens, UniProt Q13258).
T2 sequence (Q13258 whole entry): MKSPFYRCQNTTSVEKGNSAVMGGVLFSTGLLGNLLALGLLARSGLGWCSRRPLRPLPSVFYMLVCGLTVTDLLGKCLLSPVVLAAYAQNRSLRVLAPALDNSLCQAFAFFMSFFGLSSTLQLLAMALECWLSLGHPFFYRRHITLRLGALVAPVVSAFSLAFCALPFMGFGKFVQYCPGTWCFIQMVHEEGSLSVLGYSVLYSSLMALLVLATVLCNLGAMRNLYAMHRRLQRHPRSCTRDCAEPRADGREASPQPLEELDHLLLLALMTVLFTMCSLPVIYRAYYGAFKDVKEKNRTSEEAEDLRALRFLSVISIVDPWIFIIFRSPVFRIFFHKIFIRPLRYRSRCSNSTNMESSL
Kind of data set: Displacement of [3H]PGD-2 from human Prostanoid DP receptor.

Data set [4] concerns the target Prostaglandin E2 receptor EP2 subtype (Homo sapiens, UniProt P43116). Kind of data set: Displacement of [3H]-PGE-2 from human Prostanoid EP2 receptor.
For data set [5], the target named is T3, Prostaglandin E2 receptor EP1 subtype (Homo sapiens, UniProt P34995).
T3 sequence (P34995 whole entry): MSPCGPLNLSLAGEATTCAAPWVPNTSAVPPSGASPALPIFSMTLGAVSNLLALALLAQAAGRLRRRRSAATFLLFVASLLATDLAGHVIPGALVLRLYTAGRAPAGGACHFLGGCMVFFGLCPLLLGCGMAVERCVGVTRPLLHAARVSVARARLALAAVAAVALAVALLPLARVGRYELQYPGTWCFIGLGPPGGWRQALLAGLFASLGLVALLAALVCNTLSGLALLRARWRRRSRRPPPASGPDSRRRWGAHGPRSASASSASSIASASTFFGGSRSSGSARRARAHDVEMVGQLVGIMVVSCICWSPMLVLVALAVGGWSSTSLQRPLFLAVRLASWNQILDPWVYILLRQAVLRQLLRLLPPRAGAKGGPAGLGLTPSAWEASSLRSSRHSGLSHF
Description: Displacement of [3H]PGE-2 from human Prostanoid EP1 receptor.

Data set [6] has as its target T4, Thromboxane A2 receptor (Homo sapiens, UniProt P21731).
T4 sequence (P21731 whole entry): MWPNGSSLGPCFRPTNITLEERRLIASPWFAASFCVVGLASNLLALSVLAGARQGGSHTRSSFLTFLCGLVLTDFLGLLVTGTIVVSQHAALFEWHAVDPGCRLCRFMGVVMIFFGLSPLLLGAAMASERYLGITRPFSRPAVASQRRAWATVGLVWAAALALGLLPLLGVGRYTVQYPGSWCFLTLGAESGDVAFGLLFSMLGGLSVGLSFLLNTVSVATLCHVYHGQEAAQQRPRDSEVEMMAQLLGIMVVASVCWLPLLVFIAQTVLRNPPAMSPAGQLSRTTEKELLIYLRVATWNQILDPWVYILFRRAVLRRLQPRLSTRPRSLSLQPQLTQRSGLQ
Kind of data set: Displacement of [3H]SQ-29,548 from human Prostanoid TP receptor.

Data set [7] addresses Prostaglandin E2 receptor EP4 subtype (Homo sapiens, UniProt P35408). Description: Displacement of [3H]PGE-2 from human Prostanoid EP4 receptor.
The target in data set [8] is Prostacyclin receptor (Homo sapiens, UniProt P43119). Description: Displacement of [3H]iloprost from human Prostanoid IP receptor. In outline:
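Competitive radioligand binding using cloned human IP receptor, measuring displacement of [3H]-iloprost.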

The subject of data set [9] is Monkey. Kind of data set: Inhibition concentration against ADP-induced platelet aggregation using monkey platelet rich plasma. It counts as functional. The conditions noted are these: Cercopithecidae. In outline:
(§1)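 Functional IP agonism was measured as inhibition of ADP-induced aggregation in platelet-rich plasma from human, rat, dog or monkey. IC50 was taken from the inhibition of aggregation.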

Data set [10] is described as follows: Area under curve in rat after oral administration at 10 mg/kg dose. Type of data set: ADME, organism-based. On the set-up: dose 10 mg/kg, route oral. As to conditions: in vivo.
A short description of data set [11]: Maximum concentration in rat after oral administration at 10 mg/kg dose. Type of data set: ADME, organism-based. Also on record: dose 10 mg/kg, route oral. The conditions noted are these: in vivo.
Data set [12] in a line: Half life in rat after intravenous administration at 10 mg/kg dose. As to conditions: in vivo. Type of data set: ADME, organism-based. On the set-up: dose 10 mg/kg, route intravenous.
Data set [13] is filed under the species Canis familiaris. Description: Inhibition concentration against ADP-induced platelet aggregation using dog platelet rich plasma. It counts as functional. As to conditions: Canis lupus familiaris. Summed up:
as §1

Data set [14] is described as follows: Bioavailability in rat after […] administration at 10 mg/kg dose. Type of data set: ADME, organism-based. As to conditions: in vivo, read-out: Ba.
A short description of data set [15]: Total clearance in dog after intravenous administration at 0.32 mg/kg dose. It counts as ADME, organism-based, Canis lupus familiaris. Also on record: dose 0.32 mg/kg, route intravenous. The conditions noted are these: in vivo, read-out: CLtot.
The species entered for data set [16] is Rattus norvegicus. Description: Inhibition concentration against ADP-induced platelet aggregation using rat platelet rich plasma. It counts as functional. In outline: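 Aggregation was induced with ADP in rat platelet-rich plasma, and IC50 was taken from inhibition of aggregation. Values are the mean of two or three experiments.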
Data set [17] relates to dog (Canis familiaris). Kind of data set: Area under curve in dog after oral administdogion at 0.32 mg/kg dose. The conditions noted are these: in vivo.
A short description of data set [18]: Total clearance in rat after intravenous administration at 10 mg/kg dose. The conditions noted are these: in vivo, read-out: CLtot. Also on record: dose 10 mg/kg, route intravenous. Type of data set: ADME, organism-based.
The test system of data set [19] is Cell line. Kind of data set: Inhibition concentration against ADP-induced platelet aggregation using human platelet rich plasma. It counts as functional, cell-based. In outline:
as §1

Chain of Prostacyclin receptor (P43119 whole entry): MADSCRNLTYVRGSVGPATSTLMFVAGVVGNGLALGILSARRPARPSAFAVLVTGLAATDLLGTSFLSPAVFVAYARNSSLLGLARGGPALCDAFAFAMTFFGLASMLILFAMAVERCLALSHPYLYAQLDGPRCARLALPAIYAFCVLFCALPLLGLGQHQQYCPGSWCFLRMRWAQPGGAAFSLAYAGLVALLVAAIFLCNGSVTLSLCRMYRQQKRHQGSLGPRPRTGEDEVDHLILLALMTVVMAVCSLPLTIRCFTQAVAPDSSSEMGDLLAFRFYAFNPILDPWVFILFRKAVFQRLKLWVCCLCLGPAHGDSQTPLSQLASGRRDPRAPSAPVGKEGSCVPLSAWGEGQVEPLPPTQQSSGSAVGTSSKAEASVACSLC
Chain of Prostaglandin E2 receptor EP4 subtype (P35408 whole entry): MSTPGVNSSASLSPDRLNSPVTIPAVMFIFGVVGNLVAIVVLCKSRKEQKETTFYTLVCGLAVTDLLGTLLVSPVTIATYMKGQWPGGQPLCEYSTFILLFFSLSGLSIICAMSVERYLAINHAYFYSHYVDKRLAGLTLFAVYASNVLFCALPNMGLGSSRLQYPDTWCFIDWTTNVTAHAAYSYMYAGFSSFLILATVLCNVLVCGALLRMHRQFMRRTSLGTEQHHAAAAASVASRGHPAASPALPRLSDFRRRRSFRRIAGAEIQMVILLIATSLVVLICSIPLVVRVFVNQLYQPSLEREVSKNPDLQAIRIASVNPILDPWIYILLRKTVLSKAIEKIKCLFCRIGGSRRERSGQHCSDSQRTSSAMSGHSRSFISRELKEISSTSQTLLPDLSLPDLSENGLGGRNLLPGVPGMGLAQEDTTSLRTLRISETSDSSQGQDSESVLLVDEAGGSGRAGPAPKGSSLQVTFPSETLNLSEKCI
Chain of Prostaglandin E2 receptor EP2 subtype (P43116 whole entry): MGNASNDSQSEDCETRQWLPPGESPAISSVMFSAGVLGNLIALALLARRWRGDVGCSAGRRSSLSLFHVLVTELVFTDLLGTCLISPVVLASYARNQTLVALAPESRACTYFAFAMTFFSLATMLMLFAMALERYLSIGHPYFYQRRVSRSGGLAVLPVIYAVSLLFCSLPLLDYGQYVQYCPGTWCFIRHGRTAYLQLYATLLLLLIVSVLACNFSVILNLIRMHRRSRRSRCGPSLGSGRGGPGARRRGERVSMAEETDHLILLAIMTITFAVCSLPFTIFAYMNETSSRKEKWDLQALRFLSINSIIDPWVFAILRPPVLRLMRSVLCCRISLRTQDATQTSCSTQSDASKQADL

Turning to `O=C(O)COc1cccc(C[C@@H]2CCCC=C2c2nc(-c3ccccc3)c(-c3ccccc3)o2)c1`, the Ki in data set [1] was 6.8 µM; in [2] it was over 1 µM; in data set [3], over 1 µM; in data set [4], over 1 µM; in data set [5], over 1 µM; in data set [6] it was over 1 µM.

As to `O=C(O)COc1cccc2c1CCC[C@H]2N1CCC[C@@H]1c1nc(-c2ccccc2)c(-c2ccccc2)o1`, the Ki in [1] is over 10 µM; in data set [2], over 1 µM; in data set [7], over 10 µM; in data set [3], over 1 µM; in [4], over 1 µM; in data set [5], over 1 µM. For the same compound, the Ki in data set [6] is over 1 µM; in [8], 0.012 µM.

Turning to `O=C(O)COc1cccc2c1CC[C@](O)(COC(=O)N(c1ccccc1)c1ccccc1)C2`, the inhibitory constant (Ki) is 8.2 µM in data set [1]; over 10 µM in [2]; over 10 µM in data set [7]; 2.3 µM in data set [3]; over 10 µM in [4]; 9.6 µM in [5]. Further, the Ki in data set [6] was over 10 µM; in data set [8], 0.0089 µM. The IC50 in [9] is 0.013 µM; in [13], 0.48 µM; in data set [16] it was 1.4 µM; in [19] it was 0.018 µM. Also, the AUC in [10] turned out to be 1.59 µg·h/mL; in [17], 2.2 µg·h/mL. Further, the Cmax in data set [11] was found to be 0.342 µg/mL. In data set [12], the half-life was 1.81 h. In addition, in data set [14], the bioavailability came out at 38%. Also, the clearance was determined as 0.139 L/h/kg in [15] and 2.28 L/h/kg in data set [18].

With `O=C(O)COc1cccc2c1CCC(COC(=O)N(c1ccccc1)c1ccccc1)=C2`, the results for the IC50 in data set [16] and in data set [19] were over 10 µM and 0.091 µM, respectively.

Regarding `O=C(O)COc1cccc2c1CCC(COC(=O)N(c1ccccc1)c1ccccc1)C2` (stereo not given), the Ki was 1.9 µM in data set [1]; over 10 µM in [7]; over 1 µM in data set [4]; over 1 µM in data set [5]; 0.14 µM in data set [8]. In addition, the 50% inhibitory concentration (IC50) in data set [16] is over 10 µM; in data set [19], 0.053 µM.

Take `O=C(O)COc1cccc2c1CC[C@H](COC(=O)N(c1ccccc1)c1ccccc1)[C@H]2O`: the IC50 is over 10 µM in [16] and 3.2 µM in data set [19].

For the compound `O=C(O)COc1cccc2c1CC[C@](O)(COC(=O)N(c1ccccc1)c1ccccc1)[C@H]2O`, the figures for the IC50 in [16] and in data set [19] were over 10 µM and 1.3 µM, respectively.

As to `O=C(O)COc1cccc2c1CC[C@@](O)(COC(=O)N(c1ccccc1)c1ccccc1)C2`, the IC50 in [16] is over 10 µM; in data set [19] it was 0.27 µM.

As for `O=C(O)COc1cccc2c1CC[C@](O)(COC(=O)N(c1ccccc1)c1ccccc1)C2O` (single isomer, unassigned), the Ki in data set [1] is over 10 µM; in data set [7], over 10 µM; in data set [4], over 1 µM; in data set [5], over 1 µM; in data set [8], 0.11 µM. Moreover, the figures for the IC50 in data set [16] and in [19] were 7.4 µM and 0.0058 µM, respectively.

Take `O=C(O)COc1cccc2c1CC[C@H](COC(=O)N(c1ccccc1)c1ccccc1)C2O` (single isomer, unassigned): the IC50 in data set [16] is over 10 µM; in data set [19] it was 0.17 µM.

For the compound `CCC/C(CC1CCc2c(cccc2OCC(=O)O)C1)=N\OC(c1ccccc1)c1ccccc1` (stereo not given) [AP-227], the IC50 in data set [16] turned out to be 5.6 µM; in [19] it was 0.15 µM.

`CC#CCC(C)[C@H](O)/C=C/[C@@H]1[C@H]2C/C(=C/CCCC(=O)O)C[C@H]2C[C@H]1O` (stereo not given in full) [ILOPROST]: in data set [19], the 50% inhibitory concentration (IC50) amounted to 0.0025 µM.
